Only some compounds are listed: those with a hit (about 1.4% of all), similar ones and a draw of the others.
MsrA act = bovine MsrA enzyme activators, primary screen, biochemical, absorbance, HTS; AID 602163, 2012; activation, % at 10.6 µM; purified bovine MsrA, absorbance read-out; Methionine sulfoxide reductase A (Bos taurus); 0.3% of 360,000 active; in the data active = activation above about 7.5%
MsrA inhibitor = bovine MsrA enzyme inhibitors, primary screen, biochemical, absorbance, HTS. purified bovine MsrA, absorbance read-out. 0.75% of 360,000 active. AID 651718, 2012. inhibition, % at 15.5 µM; in the data active = inhibition above about 4.5%
ASAP1 GAP inh = inhibitors of human ASAP1 ArfGAP activity, primary screen, biochemical, fluorescence polarization; Arf-GAP with SH3 domain, ANK repeat and PH domain-containing protein 1 (Homo sapiens), …; ASAP1-stimulated ARF1 GTP hydrolysis, GDP FP detection; inhibition, % at 16.5 µM; 0.19% of 360,000 active; in the data active = inhibition above about 25%
Target sequence (Q9ULH1 325-724 limits assumed): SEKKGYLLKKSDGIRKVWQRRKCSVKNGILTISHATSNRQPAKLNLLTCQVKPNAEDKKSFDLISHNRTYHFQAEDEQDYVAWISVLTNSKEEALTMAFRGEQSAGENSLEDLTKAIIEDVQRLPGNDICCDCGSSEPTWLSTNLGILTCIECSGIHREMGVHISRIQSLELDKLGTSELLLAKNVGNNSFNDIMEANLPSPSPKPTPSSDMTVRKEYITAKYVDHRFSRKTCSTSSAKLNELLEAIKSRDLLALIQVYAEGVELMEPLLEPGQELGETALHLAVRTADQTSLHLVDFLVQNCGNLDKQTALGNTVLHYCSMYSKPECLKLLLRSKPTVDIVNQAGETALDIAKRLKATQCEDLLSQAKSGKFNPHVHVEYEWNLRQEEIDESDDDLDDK
ARFGAP1 inhibitor = inhibitors of rat ARFGAP1 GAP activity, primary screen, biochemical, fluorescence polarization, GDP tracer. ADP-ribosylation factor GTPase-activating protein 1 (Rattus norvegicus), Q62848. Arfgap1-stimulated ARF1 GTP hydrolysis, GDP FP detection. inhibition, % at 16.5 µM. 0.26% of 360,000 active;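 active = inhibition above a per-plate limit, mean inhibition of low control wells plus 3 SD, cut at about 25% in these data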
Target sequence (Q62848 1-136 limits assumed): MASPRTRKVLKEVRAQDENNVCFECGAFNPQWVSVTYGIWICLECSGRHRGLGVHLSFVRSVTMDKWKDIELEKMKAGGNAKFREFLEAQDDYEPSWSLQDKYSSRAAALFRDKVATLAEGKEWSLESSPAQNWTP
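Replicates: Single well per compound | Assay system: Truncated rat Arfgap1 GAP domain | Control set: No-Arfgap1 wells (100%) versus DMSO full-reaction wells (0%) | Times: Enzyme reaction 120 min at 25 °C after 20 min preincubation | Reagent: Human ARF1(Δ1-17)-GTP substrate | Measured by: Tracer-displacement fluorescence polarization with EDTA stop, 620/688 nm | Measure: Percent inhibition of Arfgap1-stimulated GTP hydrolysis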
ASAP1 GAP conf = ASAP1 GAP activity inhibitors, confirmation, biochemical, fluorescence polarization, human, triplicate; 37% of 620 active; shares compounds with ASAP1 GAP inh; ASAP1-stimulated Arf1 GTPase, GDP fluorescence polarization; inhibition, % at 16.5 µM; AID 624431, 2012;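 active = mean inhibition over triplicates exceeds the hit threshold derived for the earlier primary screening run, cut at about 25% in these data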
Of the large screens only hits and unclear results are named; the others gave an inactive call (follow-up assays come after a bar, where shown).

COC(=O)c1ccccc1-c1ccc(C(c2c(C)[nH][nH]c2=O)c2c(C)[nH][nH]c2=O)o1	ASAP1 GAP inh 31 | ASAP1 GAP conf inactive
CCOc1cc(C2CC(=O)N3CN(C4CCCCC4)CSC3=C2C#N)ccc1O (configuration not stated)	ASAP1 GAP inh 26 | ASAP1 GAP conf inactive
CCCCC(=O)OCC(=O)N1N=C(c2c[nH]c3ccccc23)C(O)C1c1ccc(OC)cc1 (configuration not stated)	none
O=C1C(=C(I)I)c2ccccc2-c2ccccc21	ASAP1 GAP inh 38 | ASAP1 GAP conf inactive
COCCn1c(SCC(=O)NC2CCCCC2)nnc1-c1ccncc1	none
Cc1cc(C)c(C)c(S(=O)(=O)N2CCSCC2)c1C	ASAP1 GAP inh 25 | ASAP1 GAP conf inactive
CCCCCCCCN1C(=O)[C@H](CC(=O)N2CCN(C(=O)C3CC3)CC2)C[C@@]2(C(=O)OC)CCCCC=C12	none
COc1cccc(-n2nnc3c(=O)n(Cc4ccc(Br)cc4)cnc32)c1	ASAP1 GAP inh 28 | ASAP1 GAP conf 35
COc1ccc2cc(C(=O)Nc3ccc(O)cc3)sc(=O)c2c1OC	none
C=CCn1c(C)cc(-c2csc(NC)n2)c1C	ASAP1 GAP inh 26 | ASAP1 GAP conf inactive
Cn1c(=O)c2nc(NCc3ccccc3)cnc2n(C)c1=O	none
Nc1ncnc(Nc2cccc(F)c2)n1	none
CCCCc1c(-c2ccccc2OC)ncn1Cc1ccccc1F	none (no result: MsrA act)
CCN(CC)c1ccc(/C=N/Nc2ccc(C)cc2)c(O)c1	none
Cc1nc2sc3c(c2c(=O)n1N)CCC3	none
CCOc1ccc(NC(=S)NC(=O)/C=C/c2ccc(OC)c(OC)c2)c([N+](=O)[O-])c1	ASAP1 GAP inh 35 | ASAP1 GAP conf inactive
Nc1ccc(NC(=O)c2ccc(C(=O)Nc3ccc(N)cc3)cc2)cc1	none
COc1ccc2c(c1)cc(C(=O)N[C@H](C(=O)N1CCC(C(=O)O)CC1)C(C)C)n2C	none
Cc1ccc(/C=N/N2C(=S)SC(C)(C)C2N(O)C(=O)Nc2ccc([N+](=O)[O-])cc2)cc1 (configuration not stated)	none
COc1ccc(N2C(=O)[C@@H]3[C@H](C2=O)[C@H]2c4ccccc4C=CN2[C@@H]3C(C)=O)cc1	ASAP1 GAP inh 49 | ASAP1 GAP conf inactive
COc1cc2sc(-c3ccc(S(C)(=O)=O)cc3)c(C#CCO)c2cc1OC	ASAP1 GAP inh 30.2 | ASAP1 GAP conf inactive
N#Cc1ccc(OCCCN2CCC(C(O)(c3ccccc3)c3ccccc3)CC2)cc1	ASAP1 GAP inh 25 (no result: MsrA act) | ASAP1 GAP conf inactive
CC1(c2ccccc2)NC(=O)N(CCN2C(=O)c3ccccc3C2=O)C1=O (configuration not stated)	ASAP1 GAP inh 25 | ASAP1 GAP conf inactive
CCCOC(=O)/C(=C\C=C\c1ccccc1)NC(=O)c1ccccc1	none
O=c1c2ccccc2nc(/C=C/c2cc(Br)ccc2O)n1CCO	ASAP1 GAP inh 27 | ASAP1 GAP conf inactive
O=C(/C=C/Nc1ccc(Br)cn1)c1cccc(OC(F)F)c1	none
O=C(CCN1C(=O)C2CCCCC2C1=O)Nc1ccc(Br)cc1F (configuration not stated)	none
CCN(CC)c1nc(-c2ccccn2)nc(-c2ccccc2)c1C#N	none
COCCNC(=S)N=Nc1c(O)[nH]c2ccc([N+](=O)[O-])cc12	ASAP1 GAP inh 29.6 | ASAP1 GAP conf 41.0
COc1ccc(C(=O)N2CCCC(CCC(=O)NCc3ccc(F)c(F)c3)C2)cc1F (configuration not stated)	none
COc1ccc2c(c1OC)C(=O)OC2CC(=O)c1ccc(O)c(O)c1 (configuration not stated)	ASAP1 GAP inh 144.3 | ASAP1 GAP conf inactive
CCOC(=O)c1ccc(Oc2cn[nH]c2-c2ccc(O)cc2O)cc1	ASAP1 GAP inh 27 | ASAP1 GAP conf inactive
COc1ccc(CN2C(=O)Cc3c2nc(N)c2c(N)nc(N4CCOCC4)c(C#N)c32)cc1	ASAP1 GAP inh 28 | ASAP1 GAP conf inactive
COc1cccc(-n2nnc3c(=O)n(CC(=O)Nc4ccccc4C)cnc32)c1	ASAP1 GAP inh 32 | ASAP1 GAP conf inactive
O=C1C(Nc2ccccc2)=C(N2CCCCC2)C(=O)c2ccccc21	ASAP1 GAP inh 30 | ASAP1 GAP conf inactive
CCN(CC)c1ccc(C=NNc2ccc([N+](=O)[O-])cn2)cc1	none
COc1cccc2sc3cc(C#Cc4ccccn4)ccc3c(=O)c12	none
S=c1[nH]nc(-c2ccccc2)n1/N=C/c1ccc(-c2ccccc2Cl)o1	none
NC1=NN(c2c(Cl)cc(Cl)cc2Cl)C(=O)C1	ASAP1 GAP inh 25.8 | ASAP1 GAP conf inactive
CC1(C)SC(=S)N(/N=C/c2ccc(O)cc2)C1N(O)C(=O)Nc1ccc([N+](=O)[O-])cc1 (configuration not stated)	ASAP1 GAP inh 24.9 | ASAP1 GAP conf inactive
NS(=O)(=O)c1ccc(NC(=O)COC(=O)CNC(=O)C23CC4CC(CC(C4)C2)C3)cc1	none
CC1CCC2(CC1)NC(=O)N(CC(=O)N1CCOCC1)C2=O (configuration not stated)	none
CC(/C=N/NC(=O)c1nnn(-c2nonc2N)c1C(C)C)=C\c1ccccc1	ASAP1 GAP inh 28.8 | ASAP1 GAP conf inactive
COc1ccc(-c2nn(C)c3sc(C(=O)NCc4ccco4)cc23)cc1OC	none
Cc1cccc(Nc2nnc(SCC(=O)Nc3cccnc3Cl)s2)c1	ASAP1 GAP inh 30 | ASAP1 GAP conf inactive
CC1(C)S[C@@H]2[C@H](NC(=O)C(NC(=O)N3CCNC3=O)c3ccccc3)C(=O)N2[C@H]1C(=O)O (some centres not stated)	none
COc1ccc(/C=N/Nc2nc(=O)[nH]nc2C)cc1OC	none
CC(C)n1c(NCc2cc(Cl)ccc2O)nc2ccccc21	ASAP1 GAP inh 26 | ASAP1 GAP conf inactive
COc1ccc(N(C)S(=O)(=O)c2cccc(C(=O)NCc3ccc4c(c3)OCO4)c2)cc1	ASAP1 GAP inh 24.9 | ASAP1 GAP conf inactive
Cc1cc(Br)ccc1NC(=O)CN(C)C(=O)c1cc([N+](=O)[O-])ccc1N1CCOCC1	none
Oc1ccc(Cl)cc1-c1cc(-c2cccc(Br)c2)n[nH]1	ASAP1 GAP inh 28 | ASAP1 GAP conf 27
CCOc1ccccc1NC(=O)C(=O)CC(=O)c1ccc(OC)cc1	none
Cc1ccc(C(=O)N2CCCC2)cc1Br	ASAP1 GAP inh 25.7 | ASAP1 GAP conf inactive
Cc1ccc(NC2=C(N3CCCCC3)C(=O)c3ccccc3C2=O)cc1	ASAP1 GAP inh 28 | ASAP1 GAP conf inactive

Compound activity as filed in PubChem BioAssay.
